Data as given in ChEMBL document CHEMBL4477203 (J Med Chem, 2016).
Numbered stars: 1 amine (or outer) side, 2 acyl side, 3 side chain; on linkers, the order of the positions; unused ones are H or OH. Bridge positions count the residues as written; N and C are the ends. Peptide text beside a SMILES is read from it. I, II: the chains in the order shown. Suberoyl = O=C(CCCCCCC(=O)[*:2])[*:1]

Tests used:
[1] = target: T1, Neuropeptide Y receptor type 4 (Homo sapiens, UniProt P50391); test: Displacement of [3H](2R,7R)-10 from human NPY Y4 receptor expressed in CHO cells co-expressing Gqi5-mtAEQ after 90 mins in presence of sodium-free HEPES buffer by liquid scintillation counting; type: cell-based
T1 sequence (P50391 whole entry): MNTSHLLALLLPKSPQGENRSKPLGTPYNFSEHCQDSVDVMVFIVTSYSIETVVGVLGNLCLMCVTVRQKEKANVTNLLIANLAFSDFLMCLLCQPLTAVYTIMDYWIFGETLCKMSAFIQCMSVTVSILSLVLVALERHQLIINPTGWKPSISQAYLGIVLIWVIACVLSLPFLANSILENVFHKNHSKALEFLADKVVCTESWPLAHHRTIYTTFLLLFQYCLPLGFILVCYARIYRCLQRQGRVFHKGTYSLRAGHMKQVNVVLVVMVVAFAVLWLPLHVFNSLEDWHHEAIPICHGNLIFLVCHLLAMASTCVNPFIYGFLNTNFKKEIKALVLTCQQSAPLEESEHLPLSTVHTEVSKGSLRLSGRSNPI

[2] = target: T2, Neuropeptide Y receptor type 5 (Homo sapiens, UniProt Q15761); test: Displacement of [3H]propionyl-pNPY from human NPY Y5 receptor expressed in human HEC1b cells after 120 mins by liquid scintillation counting; type: cell-based
T2 sequence (Q15761 whole entry): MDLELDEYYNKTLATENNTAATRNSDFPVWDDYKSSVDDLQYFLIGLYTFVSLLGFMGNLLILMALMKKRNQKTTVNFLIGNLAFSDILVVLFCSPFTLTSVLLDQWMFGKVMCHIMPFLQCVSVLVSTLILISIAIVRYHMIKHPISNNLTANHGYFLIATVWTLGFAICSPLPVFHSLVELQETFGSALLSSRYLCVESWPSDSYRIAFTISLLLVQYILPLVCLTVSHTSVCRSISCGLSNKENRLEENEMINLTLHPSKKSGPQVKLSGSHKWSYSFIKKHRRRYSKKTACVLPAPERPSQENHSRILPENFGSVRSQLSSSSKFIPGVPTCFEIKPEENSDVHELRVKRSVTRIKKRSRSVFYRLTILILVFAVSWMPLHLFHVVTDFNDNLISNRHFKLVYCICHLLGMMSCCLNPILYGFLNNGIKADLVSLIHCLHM
Summary of the method: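 Adherent HEC-1B-hY5 cells in buffer II with 1% BSA and 0.1 mg/mL bacitracin at 22 °C. […] Incubation was 120 min, followed by ice-cold washes, lysis and scintillation counting.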

[3] = target: T1, Neuropeptide Y receptor type 4; test: Intrinsic activity at human NPY Y4 receptor expressed in CHO cells co-expressing Gqi5-mtAEQ assessed as induction of calcium mobilization by aequorin luminescence assay relative to pancreatic polypeptide; type: functional, cell-based
Summary of the method: (§1)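 Luminescence was integrated as area under the curve and normalized to the response to 1 µM PP. Data are means ± SEM of at least 3 independent experiments, each run in triplicate.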

[4] = target: T1, Neuropeptide Y receptor type 4; test: Agonist activity at human NPY Y4 receptor expressed in HEK293 cells co-expressing CRE-Luc gene assessed as inhibition of forskolin stimulated luciferase activity after 4.5 hrs by luminescence assay; type: functional, cell-based
Summary of the method: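 HEK293 cells stably co-transfected with a CRE-controlled firefly luciferase reporter and hY4R, tested in phenol-red-free DMEM, pH 7.4. The maximal inhibition by PP was set to 0% activity (α = 1.0). Data are means ± SEM of at least 3 experiments in triplicate.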

[5] = target: T3, Neuropeptide Y receptor type 2 (Homo sapiens, UniProt P49146); test: Displacement of [3H]propionyl-pNPY from human NPY Y2 receptor expressed in CHO cells co-expressing Gqi5-mtAEQ after 90 mins by liquid scintillation counting; type: cell-based
T3 sequence (P49146 whole entry): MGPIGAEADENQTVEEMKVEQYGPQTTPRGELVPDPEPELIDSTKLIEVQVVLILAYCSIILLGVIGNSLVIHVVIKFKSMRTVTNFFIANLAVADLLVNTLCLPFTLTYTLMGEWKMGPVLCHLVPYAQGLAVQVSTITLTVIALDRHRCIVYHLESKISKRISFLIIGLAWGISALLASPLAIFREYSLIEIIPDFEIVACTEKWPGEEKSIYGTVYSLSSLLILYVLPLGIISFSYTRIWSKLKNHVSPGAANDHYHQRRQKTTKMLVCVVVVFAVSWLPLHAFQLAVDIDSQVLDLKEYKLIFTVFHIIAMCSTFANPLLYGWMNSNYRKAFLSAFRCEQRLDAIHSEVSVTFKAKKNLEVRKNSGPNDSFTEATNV
Summary of the method: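 Adherent CHO-hY2R-Gqi5-mtAEQ cells in buffer I with 1% BSA and 0.1 mg/mL bacitracin at 22 °C. […] Incubation was 90 min, followed by two ice-cold washes, lysis and scintillation counting.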

[6] = target: T1, Neuropeptide Y receptor type 4; test: Agonist activity at human NPY Y4 receptor expressed in CHO cells co-expressing Gqi5-mtAEQ assessed as induction of calcium mobilization by aequorin luminescence assay; type: functional, cell-based; summary of the method: as §1
[7] = target: T1, Neuropeptide Y receptor type 4; test: Intrinsic activity at human NPY Y4 receptor expressed in HEK293 cells co-expressing CRE-Luc gene assessed as inhibition of forskolin stimulated luciferase activity after 4.5 hrs by luminescence assay relative to pancreatic polypeptide; type: functional, cell-based
Summary of the method: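 HEK293 cells stably co-transfected with a CRE-controlled firefly luciferase reporter and hY4R, tested in phenol-red-free DMEM, pH 7.4. […] The maximal inhibition by PP was set to 0% activity (α = 1.0). Data are means ± SEM of at least 3 experiments in triplicate.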

[8] = target: T4, Neuropeptide Y receptor type 1 (Homo sapiens, UniProt P25929); test: Displacement of [3H]UR-MK136 from human NPY Y1 receptor expressed in human MCF7 cells by liquid scintillation counting; type: cell-based
T4 sequence (P25929 whole entry): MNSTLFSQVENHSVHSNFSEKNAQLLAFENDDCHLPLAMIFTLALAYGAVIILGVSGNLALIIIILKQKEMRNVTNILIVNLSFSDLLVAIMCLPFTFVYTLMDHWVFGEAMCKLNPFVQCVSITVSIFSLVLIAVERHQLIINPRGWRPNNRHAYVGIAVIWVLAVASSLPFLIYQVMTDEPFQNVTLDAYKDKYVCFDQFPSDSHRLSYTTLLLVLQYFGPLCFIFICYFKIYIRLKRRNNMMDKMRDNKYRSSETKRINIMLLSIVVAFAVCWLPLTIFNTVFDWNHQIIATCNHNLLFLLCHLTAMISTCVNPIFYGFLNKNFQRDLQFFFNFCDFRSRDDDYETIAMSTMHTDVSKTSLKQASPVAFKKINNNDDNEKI

[9] = target: T1, Neuropeptide Y receptor type 4; test: Displacement of [3H](2R,7R)-10 from human NPY Y4 receptor expressed in CHO cells co-expressing Gqi5-mtAEQ after 90 mins in presence of L-15 medium by liquid scintillation counting; type: cell-based

Row | Structure (SMILES) | Ki ([1]; cho) | Ki [2] | Intrinsic activity [3] | EC50 ([4]; hek293) | Ki ([5]; cho) | EC50 ([6]; cho) | Intrinsic activity [7] | Ki ([8]; mcf7) | Ki [1] | EC50 [4] | Ki [5] | EC50 [6] | Ki [8] | Ki [9]
1 | CCC(=O)N[C@H](CCCC[C@@H](N)C(=O)N[C@H](Cc1ccc(O)cc1)C(=O)N[C@H](CCCNC(=N)N)C(=O)N[C@H](CC(C)C)C(=O)N[C@H](CCCNC(=N)N)C(=O)N[C@H](Cc1ccc(O)cc1)C(N)=O)C(=O)N[C@@H](Cc1ccc(O)cc1)C(=O)N[C@@H](CCCNC(=N)N)C(=O)N[C@@H](CC(C)C)C(=O)N[C@@H](CCCNC(=N)N)C(=O)N[C@@H](Cc1ccc(O)cc1)C(N)=O | 2.8 nM | 400 nM | 0.7 | 27 nM | 750 nM | 59 nM | 0.98 | 290 nM |  |  |  |  |  | 
2 | CC(C)C[C@H](NC(=O)[C@H](CCCNC(=N)N)NC(=O)[C@H](Cc1ccc(O)cc1)NC(=O)CCCCCCC(=O)N[C@@H](Cc1ccc(O)cc1)C(=O)N[C@@H](CCCNC(=N)N)C(=O)N[C@@H](CC(C)C)C(=O)N[C@@H](CCCNC(=N)N)C(=O)N[C@@H](Cc1ccc(O)cc1)C(N)=O)C(=O)N[C@@H](CCCNC(=N)N)C(=O)N[C@@H](Cc1ccc(O)cc1)C(N)=O (I: YRLRY-NH2 / II: YRLRY-NH2; linker I:N-II:N via Suberoyl) |  | 280 nM | 0.73 |  |  |  | 0.93 |  | 3.5 nM | 86 nM | 1700 nM | 49 nM | 720 nM | 
3 | CC(C)C[C@H](NC(=O)[C@H](C)NC(=O)[C@H](Cc1ccc(O)cc1)NC(=O)CCCCCCC(=O)N[C@@H](Cc1ccc(O)cc1)C(=O)N[C@@H](CCCNC(=N)N)C(=O)N[C@@H](CC(C)C)C(=O)N[C@@H](CCCNC(=N)N)C(=O)N[C@@H](Cc1ccc(O)cc1)C(N)=O)C(=O)N[C@@H](CCCNC(=N)N)C(=O)N[C@@H](Cc1ccc(O)cc1)C(N)=O (I: YALRY-NH2 / II: YRLRY-NH2; linker I:N-II:N via Suberoyl) |  | 220 nM | 0.85 |  |  |  | 0.98 |  | 12 nM | 160 nM | > 3000 nM | 290 nM | 1400 nM | 
4 | CC(C)C[C@H](NC(=O)[C@H](C)NC(=O)[C@H](Cc1ccc(O)cc1)NC(=O)CCCCCCC(=O)N[C@@H](Cc1ccc(O)cc1)C(=O)N[C@@H](C)C(=O)N[C@@H](CC(C)C)C(=O)N[C@@H](CCCNC(=N)N)C(=O)N[C@@H](Cc1ccc(O)cc1)C(N)=O)C(=O)N[C@@H](CCCNC(=N)N)C(=O)N[C@@H](Cc1ccc(O)cc1)C(N)=O (I: YALRY-NH2 / II: YALRY-NH2; linker I:N-II:N via Suberoyl) |  | 550 nM |  |  |  |  |  |  | > 3000 nM | > 3000 nM | > 10000 nM | > 3000 nM | > 3000 nM | 
5 | CC(C)C[C@H](NC(=O)[C@H](CCCNC(=N)N)NC(=O)[C@H](Cc1ccc(O)cc1)NC(=O)CCCCCCC(=O)N[C@@H](Cc1ccc(O)cc1)C(=O)N[C@@H](CCCNC(=N)N)C(=O)N[C@@H](CC(C)C)C(=O)N[C@@H](C)C(=O)N[C@@H](Cc1ccc(O)cc1)C(N)=O)C(=O)N[C@@H](C)C(=O)N[C@@H](Cc1ccc(O)cc1)C(N)=O (I: YRLAY-NH2 / II: YRLAY-NH2; linker I:N-II:N via Suberoyl) |  | > 10000 nM |  |  |  |  |  |  | > 3000 nM | > 3000 nM | > 10000 nM |  | > 10000 nM | 
6 | CC(C)C[C@H](NC(=O)[C@H](CCCNC(=N)N)NC(=O)[C@H](Cc1ccc(O)cc1)NC(=O)C(N)CCCCC(N)C(=O)N[C@@H](Cc1ccc(O)cc1)C(=O)N[C@@H](CCCNC(=N)N)C(=O)N[C@@H](CC(C)C)C(=O)N[C@@H](CCCNC(=N)N)C(=O)N[C@@H](Cc1ccc(O)cc1)C(N)=O)C(=O)N[C@@H](CCCNC(=N)N)C(=O)N[C@@H](Cc1ccc(O)cc1)C(N)=O (stereo not given in full) |  |  |  |  |  |  |  |  | 1.06 nM |  |  |  |  | 
7 | CC[C@H](C)[C@H](N)C(=O)N[C@H]1CCC(=O)NC[C@@H](C(=O)N[C@@H](Cc2ccc(O)cc2)C(=O)N[C@@H](CCCN=C(N)N)C(=O)N[C@@H](CC(C)C)C(=O)N[C@@H](CCCN=C(N)N)C(=O)N[C@@H](Cc2ccc(O)cc2)C(N)=O)NC(=O)[C@@H]2CCCN2C(=O)[C@H](NC(=O)[C@@H](N)[C@@H](C)CC)CCC(=O)NC[C@H](C(=O)N[C@@H](Cc2ccc(O)cc2)C(=O)N[C@@H](CCCN=C(N)N)C(=O)N[C@@H](CC(C)C)C(=O)N[C@@H](CCCN=C(N)N)C(=O)N[C@@H](Cc2ccc(O)cc2)C(N)=O)NC(=O)[C@@H]2CCCN2C1=O |  |  | 0.62 |  |  |  | 1.01 |  |  |  |  |  |  | 
8 | CC(C)C[C@H](NC(=O)[C@H](CCCNC(=N)N)NC(=O)[C@H](Cc1ccc(O)cc1)NC(=O)CCCCCCC(=O)N[C@@H](Cc1ccc(O)cc1)C(=O)N[C@@H](CCCNC(=N)N)C(=O)N[C@@H](CC(C)C)C(=O)N[C@@H](CCCNC(=N)N)C(=O)N[C@@H](Cc1ccc(O)cc1)C(N)=O)C(=O)N[C@@H](C)C(=O)N[C@@H](Cc1ccc(O)cc1)C(N)=O (I: YRLAY-NH2 / II: YRLRY-NH2; linker I:N-II:N via Suberoyl) |  | 460 nM | 0.85 |  |  |  | 0.99 |  | 11 nM | 150 nM | > 3000 nM | 310 nM | 1600 nM | 
9 | CC(C)C[C@H](NC(=O)[C@H](CCCNC(=N)N)NC(=O)[C@H](Cc1ccc(O)cc1)NC(=O)[C@@H](N)CCCC[C@H](N)C(=O)N[C@@H](Cc1ccc(O)cc1)C(=O)N[C@@H](CCCNC(=N)N)C(=O)N[C@@H](CC(C)C)C(=O)N[C@@H](CCCNC(=N)N)C(=O)N[C@@H](Cc1ccc(O)cc1)C(N)=O)C(=O)N[C@@H](CCCNC(=N)N)C(=O)N[C@@H](Cc1ccc(O)cc1)C(N)=O |  | 2100 nM | 0.78 |  |  |  | 1.07 |  | 2.3 nM | 19 nM | 950 nM | 18 nM | 930 nM | 17 nM
